Measurements reported in ChEMBL document CHEMBL2062470, “Fungal bis-Naphthopyrones as Inhibitors of Botulinum Neurotoxin Serotype A” (ACS Med Chem Lett, 2012).

Experiments:
[1] = biological target: Botulinum neurotoxin type A (Clostridium botulinum (strain Hall / ATCC 3502 / NCTC 13319 / Type A)) (UniProt P0DPI1); experiment: Inhibition of Clostridium botulinum Hall BoNT/A protease activity using Ac-SNKTRIDEANQRATKML-NH2 as substrate at 100 uM after 5 mins by RP-HPLC analysis
How it was run: (§1)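 HPLC-based BoNT/A protease assay; single-point percent inhibition of protease activity at 100 or 20 μM compound.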

[2] = biological target: Botulinum neurotoxin type A (Clostridium botulinum (strain Hall / ATCC 3502 / NCTC 13319 / Type A)) (UniProt P0DPI1); experiment: Inhibition of Clostridium botulinum Hall BoNT/A protease activity using Ac-SNKTRIDEANQRATKML-NH2 as substrate at 20 uM after 5 mins by RP-HPLC analysis; how it was run: as §1
[3] = biological target: Botulinum neurotoxin type A (Clostridium botulinum (strain Hall / ATCC 3502 / NCTC 13319 / Type A)) (UniProt P0DPI1); experiment: Inhibition of Clostridium botulinum Hall BoNT/A-mediated paralysis in CD1 mouse phrenic nerve hemidiaphragm assessed as time required to 50% loss of twitch tension at 20 uM measured upto 5 hrs (reference value: 62 mins)
[4] = biological target: Botulinum neurotoxin type A (Clostridium botulinum (strain Hall / ATCC 3502 / NCTC 13319 / Type A)) (UniProt P0DPI1); experiment: Inhibition of Clostridium botulinum Hall BoNT/A-mediated paralysis in CD1 mouse phrenic nerve hemidiaphragm assessed as time required to 50% loss of twitch tension at 2 uM measured upto 5 hrs (reference value: 62 mins)
[5] = biological target: Botulinum neurotoxin type A (Clostridium botulinum (strain Hall / ATCC 3502 / NCTC 13319 / Type A), UniProt P0DPI1); experiment: Inhibition of Clostridium botulinum Hall BoNT/A protease activity using Ac-SNKTRIDEANQRATKML-NH2 as substrate after 5 mins by RP-HPLC analysis
Botulinum neurotoxin type A, sequence (P0DPI1 2-448 limits assumed): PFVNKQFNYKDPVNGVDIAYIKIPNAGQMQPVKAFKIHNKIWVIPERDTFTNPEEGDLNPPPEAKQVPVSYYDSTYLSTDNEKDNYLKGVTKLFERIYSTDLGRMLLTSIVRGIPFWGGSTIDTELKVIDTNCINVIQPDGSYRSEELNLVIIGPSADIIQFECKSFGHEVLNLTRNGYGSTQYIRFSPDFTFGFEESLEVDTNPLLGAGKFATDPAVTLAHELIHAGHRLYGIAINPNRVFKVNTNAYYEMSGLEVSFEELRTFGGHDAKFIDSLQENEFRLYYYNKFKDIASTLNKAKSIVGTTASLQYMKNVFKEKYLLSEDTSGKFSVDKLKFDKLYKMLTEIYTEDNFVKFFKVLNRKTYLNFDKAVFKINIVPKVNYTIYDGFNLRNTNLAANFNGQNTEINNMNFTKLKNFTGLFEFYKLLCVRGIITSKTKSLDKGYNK
How it was run: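 HPLC-based BoNT/A protease assay; percent inhibition measured at nine compound concentrations, with IC50 derived by curve fitting.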

Botulinum neurotoxin type A (Clostridium botulinum (strain Hall / ATCC 3502 / NCTC 13319 / Type A)), sequence (P0DPI1 2-448 limits assumed): as above

SMILES	inhibition [1] [%]	inhibition [2] [%]	TIME [3] [h]	TIME [4] [h]	IC50 [5] [µM]
CCC[C@H]1Cc2cc3c(-c4c(O)cc(O)c5c(O)c6c(cc45)C[C@H](CCC)OC6=O)c(O)cc(O)c3c(O)c2C(=O)O1	96	85	3.28	3.15	
CCOc1ccc(C(Nc2cccnc2)c2cc(Cl)c3cccnc3c2O)cc1 (racemic)	98	96.2	5	5	2.1
CCC[C@H]1Cc2cc3c(-c4c(O)cc(O)c5c(O)c6c(cc45)C[C@H](CCC)OC6=O)c(O)cc(O)c3c(O)c2C(=O)O1 (single isomer, unassigned; atropisomer)	80.3	67	1.58	2.9	
CCC[C@H]1Cc2cc3c(-c4c(O)cc(O)c5c(O)c6c(cc45)C[C@H](CCC)OC6=O)c(O)cc(O)c3c(O)c2C(=O)O1 (single isomer, unassigned; atropisomer) [TALARODERXINE A]					10.1
CC1CC(=O)c2c(cc3c(-c4c(O)cc(O)c5c(O)c6c(cc45)OC(C)CC6=O)c(O)cc(O)c3c2O)O1 (stereo not drawn) [CEPHALOCHROMIN]	72	45	0.983		29.2
C[C@H]1Oc2cc3c(-c4c(O)cc(O)c5c(O)c6c(cc45)O[C@H](C)[C@@H](C)C6=O)c(O)cc(O)c3c(O)c2C(=O)[C@@H]1C [CHAETOCHROMIN A]	74	55	3.13	1.73	24.6
COC(=O)[C@]12Oc3ccc(-c4ccc5c(c4O)C(=O)C4=C(O)C[C@@H](C)[C@H](O)[C@@]4(C(=O)OC)O5)c(O)c3C(=O)C1=C(O)C[C@@H](C)[C@@H]2O [SECALONIC ACID A]	64.5	39.1	1.12		28.6
Cc1cc(O)c2c(c1)C(=O)c1c(c(O)cc(O)c1-c1c(O)cc(O)c3c1C(=O)c1cc(C)cc(O)c1C3=O)C2=O [SKYRIN]	74.3	40.3	1.35	1.07	31.5
CCC[C@H]1Cc2cc3c(-c4c(O)cc(O)c5c(O)c6c(cc45)C[C@H](CCC)OC6=O)c(O)cc(O)c3c(O)c2C(=O)O1 [TALARODERXINE A]					3.7
